According to the EternaBench riboswitch data:

Tested on: MS2 coat protein
Test: apparent Kd, MS2 coat protein; higher = weaker binding; RNA-MaP array; FMN 200 µM where present
Summary of the method: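 Green signal from SNAP-549-labelled MS2 coat protein was normalised to red-channel RNA signal and to the median Fmax of control clusters. The protein was titrated from 0.7 or 1.5 nM, doubling to 3 µM, without and then with constant ligand, over designs transcribed by stalled E. coli RNA polymerase on Illumina sequencing-chip clusters, in 100 mM Tris-HCl pH 7.5, 80 mM KCl, 4 mM MgCl2, BSA, DTT, yeast tRNA and Tween-20. The apparent Kd is the median of filtered per-cluster binding-curve fits.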

[1] = designed as: OFF switch for flavin mononucleotide, no ligand
[2] = ligand present: flavin mononucleotide, designed as: OFF switch for flavin mononucleotide
[3] = designed as: ON switch for flavin mononucleotide, no ligand
[4] = ligand present: flavin mononucleotide, designed as: ON switch for flavin mononucleotide

AGAUGGCGAGGAUAUACAUGAGGAUCACCCAUGUGAGAGAAAAGAGUGAGGAAGAAAAGUAGAAGGCGCUGUCA
apparent Kd [1]: 80.6 nM
apparent Kd [2]: 130 nM

AAAAAACAUGAGGAUCACCCAUGUCAGGAUAUCUGUAUUCAAUCCUCGGAUUGAAUACAGAGAAGGGACAAAAA
apparent Kd [1]: 37.8 nM
apparent Kd [2]: 54.6 nM

AAAUAGUUAGGAUAUACAUGAGGAUCACCCAUGUGGACUUAUGGCGAUUAAUUUAGUGGUAGAAGGGACUCAAA
apparent Kd [1]: 53.8 nM
apparent Kd [2]: 51.4 nM

AGUGUGUUAGGAUAUCGGAUAUGCUGGAGGAGGUGGAUUUACGAGAAGGAACAUGAGGAUCACCCAUGUAGGAG
apparent Kd [1]: 37.1 nM
apparent Kd [2]: 35.6 nM

CUAGUAUAUCAGGAUAUGAUUUUGUGUAGUUGGUCAGAAGGGAUGACAUGAGGAUCACCCAUGUUAAGGGAUGA
apparent Kd [1]: 94.2 nM
apparent Kd [2]: 108 nM

AGCAGACGAGGAUAUGAUAAAGAUCACAUGAGGAUCACCCAUGUACGCAGGAUACUGCGAUCAGAAGGCGUCUGCU
apparent Kd [1]: 13 nM
apparent Kd [2]: 13.8 nM

GUAGCAUAGGCAGGAUAUUCAUAUAAUAAAUAAACAUGAGGAUCACCCAUGUGGCGAAAGCCUUGGGAGAAGGGCCAAUGCUAC
apparent Kd [3]: 933 nM
apparent Kd [4]: 60.9 nM

AUGUUGAGCAGUGUAUUAAGAUCACAUGAGGAUCACCCAUGUAGAAGGCACGAGCUGAUCGCUCGUGAGGAUAUGCAUCACUGC
apparent Kd [1]: 7.12 nM
apparent Kd [2]: 29.2 nM

GCAGUGCCAGCGGUACUGCCUCUAGCAGAAGGGUGACGAGACAUGAGGAUCACCCAUGUAGAGACACAGGAUAUGCACCAGCUU
apparent Kd [3]: 142 nM
apparent Kd [4]: 8.26 nM

AAGUACCGGUGAGGAUAUUUUUAAUAGAACUUUAUGAUAUACAUGAGGAUCACCCAUGUUACUUUAAAGAAGGCAUCGGAUUAA
apparent Kd [1]: 18 nM
apparent Kd [2]: 14.8 nM

AGGAGAAAUGUAGGAUAUGGGCGGAUAUAUGGGCAAAGCGCAUAUAUCCGCCCAGAAGGACAUGAGGAUCACCCAUGUUUCCCU
apparent Kd [1]: 11.1 nM
apparent Kd [2]: 13.3 nM

GGAUCGAGAGUGAGGAUAUGCUGGUCCUUGGAUCAGCAGAAGGCACAUGAGGAUCACCCAUGUGGUUCCGAUCC
apparent Kd [1]: 28.8 nM
apparent Kd [2]: 244 nM

GGGUGACAUGAGGAUCACCCAUGUCAGGAUAUGAUACUAUGUACUUCGGUACAUAGUAUCAGAAGGGACAUCAU
apparent Kd [1]: 284 nM
apparent Kd [2]: 29.9 nM

CAAUUUAGCGAGAAGGAGCGCCCGUAGGUACAUGAGGAUCACCCAUGUCCUUUGUGCUCUACGCGCUAGGAUAUCGAGAAACAG
apparent Kd [1]: 13.5 nM
apparent Kd [2]: 98.7 nM

GUAGUGUGAGGAUAUGAUUAAUAGAAGGGAAUGCGACUGCAUCAGAAGGCACAUGAGGAUCACCCAUGUAUGAA
apparent Kd [1]: 19.5 nM
apparent Kd [2]: 29.2 nM

CAAUUUAUAGCAGGAUAUAUAAUACAAUGAUUAAUAGAAGGGUUUAAUACAUGAGGAUCACCCAUGUCAUGUGUCAUAAUAACC
apparent Kd [1]: 33.4 nM
apparent Kd [2]: 28.8 nM

AUCAUUCGUGUAGGAUAUGCGUGGCGAAGCUAUGCAGAAGGACAUGAGGAUCACCCAUGUCUUUCUGUCUGUGUACAGACAGGA
apparent Kd [1]: 22.2 nM
apparent Kd [2]: 94.8 nM

AUACUCAUGUAAGGAUAUGCAGCCGAAACGGCUGCAGAAGGUACUAUAAUACAUGAGGAUCACCCAUGUCAAAAUUAAAUAGUU
apparent Kd [3]: 185 nM
apparent Kd [4]: 31.7 nM

CGAUACAUGAGGGUCUCCCAUGACAUGAGGAUCACCCAUGUGCAGGAUAUACGUGUGAUGGUAUAGUAGAAGGGCAGUCUAUGU
apparent Kd [1]: 70.6 nM
apparent Kd [2]: 99.9 nM

GCUUUAUUGGUCAGGAUAUACAUUUGUUACUCUUUGUAGAAGGGACAUGAGGAUCACCCAUGUACUUUACAUUC
apparent Kd [1]: 16 nM
apparent Kd [2]: 17.4 nM

CUUUUGUGAGGAUAUCAGUAGUAAAAAAAUAAAAUUACUACUUAGAAGGCACAUGAGGAUCACCCAUGUUCCUC
apparent Kd [1]: 23.4 nM
apparent Kd [2]: 53 nM

AAUAACAGAGGAUAUACUGUUUUAUGUGUUUAUUAUUUUGAACAUGAGGAUCACCCAUGUAGAAGGCUGAAUAA
apparent Kd [1]: 23.9 nM
apparent Kd [2]: 21 nM

CCUGCACAUGAGGAUCACCCAUGUCAGGAUAUCUCGCCGUCGGCUUGCCGACGGUAUUAGAGAAGGGACAAGGG
apparent Kd [1]: 23.4 nM
apparent Kd [2]: 29 nM

GUAGCUCCUGACAUGAGGAUCACCCAUGUUCAAUUAUUAAAUCAGGAUAUCGGCUAGAAACUAGCCGAGAAGGGAUAUGCUACU
apparent Kd [3]: 5.13 nM
apparent Kd [4]: 5.97 nM

ACUAUACGAGGAUAUACUGUCAGUACUCAGACAUAAAUAUGACAUGAGGAUCACCCAUGUAGAAGGCGUUUACU
apparent Kd [1]: 29 nM
apparent Kd [2]: 39 nM

GACUGACAUGAGGAUCACCCAUGUAUUCAAACAUGAGGAUAUAUAACACAUCAUCGACGGAUAGAAGGCAUAGAUA
apparent Kd [3]: 128 nM
apparent Kd [4]: 124 nM

AGAAACUACGAGAAGGACAUGUGGUAAAACGCAAACAUGAGGAUCACCCAUGUAGGAUAUCGUAGUUUCAGGAUCGUGAGAUCA
apparent Kd [1]: 589 nM
apparent Kd [2]: 26.9 nM

CUUGUUUAUGUGAGGAUAUACUGUUAGUAAUGUUUGUAGAAGGUACAUGAGGAUCACCCAUGUUUAUUUCCUUU
apparent Kd [1]: 14.2 nM
apparent Kd [2]: 13.1 nM

ACACAUGAGGAUCACCCAUGUAGCUGGCGUCUGUGCCAGCCACAGGAUAUACGGCAACACAAGCCGUAGAAGGGUGAUAAACAC
apparent Kd [3]: 85.3 nM
apparent Kd [4]: 36.5 nM

UGUACUAUAAGGUUAAUUGUAUAUUGAGAAGGCAUACACAUGAGGAUCACCCAUGUAACAUGGAAUGAGGAUAUCAUUAUGUAC
apparent Kd [3]: 17.3 nM
apparent Kd [4]: 14.4 nM

GUCGCUAGAGGAUAUACAAUGGUAUAUGAUCCUAGUGACAUACAUGAGGAUCACCCAUGUAGAAGGCUAGUAUU
apparent Kd [1]: 23.5 nM
apparent Kd [2]: 19 nM

GGAGCACACAUUAACAUGAGGAUCACCCAUGUCAAAAGACAUGAGGAUAUGGAUCCGAAAAGGAUCCAGAAGGCAUAGUGCUCC
apparent Kd [3]: 301 nM
apparent Kd [4]: 15.7 nM

AUGUGGUGCGUAGGAUAUCAUUAAAGAAAACCCUGAGAAGGACGUGAGGACAUGAGGAUCACCCAUGUGGAUCACCCAUGUCAA
apparent Kd [1]: 316 nM
apparent Kd [2]: 278 nM

UGGGAGCGAUAGAAGGCCGGGUUUCACAUGAGGAUCACCCAUGUGCGGGCCCUCUGUUGAAGGCUGGAGGAUAUAUCGUGCGGA
apparent Kd [1]: 14.5 nM
apparent Kd [2]: 7.39 nM

AGUAACAGAGGAUAUACUAUUUUAUGUGUUUAUUGUUUUAAACAUGAGGAUCACCCAUGUAGAAGGCUGAAUAA
apparent Kd [1]: 29.4 nM
apparent Kd [2]: 40.5 nM

AUAUUACGAGGAUAUCGUCUCUCCCACAUGAGGAUCACCCAUGUUAUCCAUGUUUCGUUUCGAGAAGGCGUAAGUU
apparent Kd [1]: 75.9 nM
apparent Kd [2]: 58 nM

CCUGGAUCAUGAGGAUAUGGCACCUUAUUGGUGCCAGAAGGCAUGUCUCUUGACAUGAGGAUCACCCAUGUAAUAAAUUCCAGG
apparent Kd [3]: 1020 nM
apparent Kd [4]: 124 nM

AGAAACUACGAGAAGGACAUAUGGUACUUCAGAUACAUGAGGAUCACCCAUGUAGGAUAUCGUAGUUUCAGGAUCGUGAGAUCA
apparent Kd [1]: 9.58 nM
apparent Kd [2]: 42.6 nM

GAUUGUUUUUAGAAGGUGCCGGCGAGAGCCGCAACAUGAGGAUCACCCAUGUGUCGGUGACGACGCAAGGAUAUGGAGGUGGUU
apparent Kd [3]: 217 nM
apparent Kd [4]: 108 nM

GCCAGUUAUGUAGGAUAUGCGCGGCGAGCCUGUGCAGAAGGACAUGAGGAUCACCCAUGUGUUGCGGUCUGAGUACUGAUCGCU
apparent Kd [1]: 30 nM
apparent Kd [2]: 221 nM

GCGGAACAUGAGGAUCACCCAUGUAAAGGGUGUAAAGGAUAUUAUUGGGAGAAGGUAGGGUAAGAAGGUUGCUUGG
apparent Kd [3]: 887 nM
apparent Kd [4]: 1280 nM

GGAUUUCCUGAGGAUAUUGUAUCACCUGAUUGAUAAGAAGGCAGAACAUGAGGAUCACCCAUGUGGGUACUCGG
apparent Kd [1]: 134 nM
apparent Kd [2]: 135 nM

GGAAUCUGUGUCACUCCAUUGACAUGAGGAUCACCCAUGUCGCAGGAUAUCAGGCGCGGAGCGACUGAGAAGGGCGACUCGCGG
apparent Kd [1]: 86.4 nM
apparent Kd [2]: 50.5 nM

CGUUUUUAUGUAGGAUAUGCUUGUGGUAAGAUAGCAGAAGGACAUGAGGAUCACCCAUGUUAAUGAUAGAGAUUUUAUGUGGCG
apparent Kd [1]: 37.8 nM
apparent Kd [2]: 61.4 nM

GAUUCGGGAGGAUAUACAUGAGGAUCACCCAUGUGUUUUUUAUGUGUUAUGUUAUCAUGUAGAAGGUUUGGGUC
apparent Kd [1]: 151 nM
apparent Kd [2]: 195 nM

CUUCAGUCAGGAUAUGUUAAUCUCGCCACUCGGCGAACCGGACAGAAGGGACAUGAGGAUCACCCAUGUUAAAA
apparent Kd [1]: 34.7 nM
apparent Kd [2]: 19.7 nM

CCUCUACAUGAGGAUCACCCAUGUGAGGAUAUAAGAUUGCGGAUUCCGCACUACGGUCUUAGAAGGCGCGUGGA
apparent Kd [1]: 19 nM
apparent Kd [2]: 38.1 nM

ACCUUACAUGAGGAUCACCCAUGUUAGGAUAUCUCGCUUGCGCUGUCACAGCGCAAGCAGAGAAGGGACGCGGG
apparent Kd [1]: 35.2 nM
apparent Kd [2]: 40.9 nM
